Test results reported in ChEMBL document CHEMBL1926514, “Pyridobenzothiazole derivatives as new chemotype targeting the HCV NS5B polymerase” (Bioorg Med Chem, 2012).
The source made the active and inactive calls. No cut-off for these calls is given here.

Legend:
Hepatitis C virus [1] = experiment: Inhibition of HCV genotype 1b recombinant NS5B Cdelta21 polymerase expressed in Escherichia coli assessed as [3H]UTP incorporation into RNA/RNA homopolymeric template (rA)40/(rU)20 after 40 mins by liquid scintillation counting; parameters: species or system Hepatitis C virus subtype 1b
Procedure, shortened: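 E. coli-expressed NS5BΔC21 (genotype 1b), purified on DEAE and heparin columns, was used at 25–50 nM. Buffer: 50 mM Tris–HCl pH 8.0, 1 mM DTT, 0.25 mg/mL BSA, 0.25 mM MnCl₂, with (rA)40/(rU)20 primer/template. Inhibitor was preincubated 5 min on ice with enzyme and RNA, then [³H]-UTP (37 Ci/mmol) was added for 40 min at 25 °C. Product was captured on DE-81 filters and counted by scintillation. IC50 is the mean of at least three experiments.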

Hepatitis C virus [2] = experiment: Antiviral activity against HCV genotype 1b infected in human HuH5.2 cells assessed as inhibition of […] after 72 hrs by luciferase reporter gene assay; assay type: functional, organism-based, Hepacivirus hominis; settings: Huh-5-2, 72 h
Procedure, shortened: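 Four-step 1-to-5 dilution series were tested for 72 h at 37 °C, 5% CO₂. Cells were washed with PBS and lysed 5 min at room temperature, and luciferase luminescence was read as % of untreated controls. EC50 and EC90 came from dose–response curves; at least three independent experiments.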

[3] = Cytotoxicity against human HuH5.2 cells after 72 hrs by MTS assay; assay type: cell-based, Huh-5-2
Procedure, shortened: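 Metabolic activity was read as absorbance at 498 nm, with OD converted to % of untreated controls. CC50 came from the dose–response curve as 50% reduction of metabolic activity.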

Hepatitis C virus [4] = experiment: Inhibition of HCV genotype 1b recombinant NS5B Cdelta21 polymerase expressed in Escherichia coli assessed as [3H]UTP incorporation into RNA/RNA homopolymeric template (rA)40/(rU)20 at 10 uM after 40 mins by liquid scintillation counting in presence of increase concentration of UTP; settings: Hepatitis C virus subtype 1b
Procedure, shortened: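 NS5BΔC21 [³H]-UTP incorporation assay on (rA)40/(rU)20 at 25 °C for 40 min, with filter-binding scintillation read-out. Inhibition was measured at varying UTP concentrations; inhibitor was preincubated 5 min on ice with enzyme and RNA template.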

Hepatitis C virus [5] = experiment: Inhibition of HCV genotype 1b recombinant NS5B Cdelta21 polymerase expressed in Escherichia coli assessed as [3H]UTP incorporation into RNA/RNA homopolymeric template (rA)40/(rU)20 at 10 uM after 40 mins by liquid scintillation counting in presence of increase concentration of RNA primer/template; settings: Hepatitis C virus subtype 1b
Procedure, shortened: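 NS5BΔC21 [³H]-UTP incorporation assay on (rA)40/(rU)20 at 25 °C for 40 min, with DE-81 filter scintillation read-out. Inhibitor was held at a fixed subsaturating dose while the RNA primer/template was raised across two increasing doses; inhibitor was preincubated 5 min on ice with enzyme and RNA before UTP addition.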

SMILES | IC50 (Hepatitis C virus [1]) [µM] | EC50 (Hepatitis C virus [2]) [µM] | CC50 at 72 h [3] [µM] | inhibition (Hepatitis C virus [4]) | inhibition (Hepatitis C virus [5])
O=C(O)C1=CC(=C(c2ccc(O)c(C(=O)O)c2)c2ccc(O)c(C(=O)O)c2)C=CC1=O [AURINTRICARBOXYLIC ACID] | 15 | – | – | – | –
COc1ccc2c(c1)-n1c(c(C(=O)O)cc(-c3ccccc3)c1=O)S2(=O)=O | > 40 | 89.7 | > 100 | – | –
O=C(O)c1cc(-c2ccccc2)c(=O)n2c1sc1ccc(OC3CCCCC3)cc12 | 11 | > 100 | > 100 | Active | inactive
O=C(O)c1cc(C2CCCCC2)c(=O)n2c1sc1ccccc12 | > 40 | 53.5 | > 100 | – | –
O=C(O)c1ccc(=O)n2c1sc1ccc(OC3CCCCC3)cc12 | > 40 | > 100 | > 100 | – | –
O=C(O)c1cc(-c2ccccc2)c(=O)n2c1sc1ccc(F)cc12 | > 40 | > 100 | > 100 | – | –
O=C(O)c1cc(-c2ccccc2)c(=O)n2c1S(=O)(=O)c1ccc(F)cc1-2 | > 40 | 66 | > 100 | – | –
O=C(O)c1cc(C2CCCCC2)c(=O)n2c1sc1ccc(OC3CCCCC3)cc12 | 23 | > 56.5 | > 56.5 | Active | inactive
O=C(O)c1cc(-c2ccccc2)c(=O)n2c1S(=O)(=O)c1ccc(OC3CCCCC3)cc1-2 | 19 | 55.8 | > 100 | Active | inactive
CC(=O)c1cc(C(=O)O)c2sc3ccc(OC4CCCCC4)cc3n2c1=O | > 40 | > 100 | > 100 | – | –
CC(C)CCOc1ccc2sc3c(C(=O)O)cc(-c4ccccc4)c(=O)n3c2c1 | > 40 | 54 | 55 | – | –
COc1ccc2sc3c(C(=O)O)cc(-c4ccccc4)c(=O)n3c2c1 | > 40 | 51.2 | 51.8 | – | –
